Laboratory results: PMC4474499 (Science Advances, 2015)

Key:
NF-κB = assay: U937 NF-κB–GFP reporter assay; format: cell-based, human; details: U937 cells
TLR1 = target: T1, TLR1 (Homo sapiens, UniProt Q15399); assay: Microscale thermophoresis; format: binding
T1 sequence (Q15399 25-580 limits assumed): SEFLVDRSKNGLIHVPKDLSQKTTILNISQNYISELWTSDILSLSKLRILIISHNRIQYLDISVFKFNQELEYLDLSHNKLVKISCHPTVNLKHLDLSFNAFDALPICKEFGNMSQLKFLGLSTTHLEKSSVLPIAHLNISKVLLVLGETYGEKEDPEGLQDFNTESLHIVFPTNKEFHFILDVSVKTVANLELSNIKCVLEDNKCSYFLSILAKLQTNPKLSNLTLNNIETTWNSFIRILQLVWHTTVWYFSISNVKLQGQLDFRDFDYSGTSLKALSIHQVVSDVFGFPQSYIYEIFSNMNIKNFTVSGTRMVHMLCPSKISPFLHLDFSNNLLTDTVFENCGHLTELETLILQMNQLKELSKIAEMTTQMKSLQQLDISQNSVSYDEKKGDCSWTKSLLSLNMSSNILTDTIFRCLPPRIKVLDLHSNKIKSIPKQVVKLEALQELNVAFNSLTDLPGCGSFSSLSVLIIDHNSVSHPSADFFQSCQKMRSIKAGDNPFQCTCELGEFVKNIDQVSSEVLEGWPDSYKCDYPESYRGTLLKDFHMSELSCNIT
How it was run: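 Human TLR1 expressed in baculovirus-infected High Five insect cells and purified on protein A Sepharose. Labelled with NT-647 and held at 10 nM. Test compound varied 0.31 nM–10 μM. Buffer: 50 mM Tris-HCl pH 7.6, 150 mM NaCl, 10 mM MgCl2, 0.05% Tween 20, in glass capillaries. Apparent Kd fitted from thermophoresis.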

Raw 264.7 cells [1] = assay: In vitro NO activation assay for Raw 264.7 cells; format: cell-based, mouse; details: Raw 264.7 cells, 24 hours
How it was run: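 RAW 264.7 cells, 80,000/well, grown 24 h. Non-adherent cells removed; medium changed to unsupplemented RPMI 1640. Treated 24 h with test compound, or 66 nM (100 ng/ml) Pam3CSK4 as control. Supernatant reacted 15 min in the dark with 2,3-diaminonaphthalene in HCl, quenched with NaOH. Fluorescence read at ex 365/em 450 nm; nitrite calculated from a standard curve.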

Raw 264.7 cells [2] = assay: Quantitative RT-PCR of mRNA levels in Raw 264.7 macrophage cells; format: cell-based, mouse
How it was run: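 RAW 264.7 cells, 1 × 10^6/well, grown 24 h, then given fresh RPMI 1640. Exposed to test compound, or 33 nM (50 ng/ml) Pam3CSK4, for 0, 2, 8 or 24 h. Cells washed in cold PBS and frozen. Total RNA extracted (RNeasy) for qRT-PCR. Fold change calculated by ΔΔCt versus DMSO-treated cells, means ± SD.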

[3] = tested on: primary rat macrophage cells; assay: Primary peritoneal macrophage NO activation assay; format: cell-based; details: 24 hours
How it was run: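 Peritoneal cells from Sprague-Dawley rats collected by HBSS lavage, then red cells lysed. Seeded at 40,000/well in Iscove's medium with 10% FBS; adhered 2 h; non-adherent cells washed off; cultured overnight. Serum-free Iscove's then given with test compound, or 66 nM Pam3CSK4, for 24 h. Supernatant nitrite measured by diaminonaphthalene fluorescence.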

HEK-Blue hTLR2 cells = assay: QUANTI-Blue SEAP assay with anti-hTLR antibodies; format: cell-based, human; details: 60 nM, 24 hours
How it was run: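 HEK-Blue hTLR2 cells, 4 × 10^4/well, grown 24 h. Then 24 h in Opti-MEM/0.5% FBS containing 60 nM test compound, 0.66 nM Pam3CSK4 or 0.77 nM Pam2CSK4. Anti-hTLR1 IgG, anti-hTLR2 IgA or anti-hTLR6 IgA added at 0–10 μg/ml. Supernatant incubated with QUANTI-Blue 1 h at 37°C; A655 read.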

human TLR8 = target: T2, human TLR8 (Homo sapiens, UniProt Q9NR97); assay: SEAP reporter gene detection assay in HEK-Blue TLR8 cells; format: cell-based; details: 0 to 20 μM, 24 hours
T2 sequence (Q9NR97 27-1041): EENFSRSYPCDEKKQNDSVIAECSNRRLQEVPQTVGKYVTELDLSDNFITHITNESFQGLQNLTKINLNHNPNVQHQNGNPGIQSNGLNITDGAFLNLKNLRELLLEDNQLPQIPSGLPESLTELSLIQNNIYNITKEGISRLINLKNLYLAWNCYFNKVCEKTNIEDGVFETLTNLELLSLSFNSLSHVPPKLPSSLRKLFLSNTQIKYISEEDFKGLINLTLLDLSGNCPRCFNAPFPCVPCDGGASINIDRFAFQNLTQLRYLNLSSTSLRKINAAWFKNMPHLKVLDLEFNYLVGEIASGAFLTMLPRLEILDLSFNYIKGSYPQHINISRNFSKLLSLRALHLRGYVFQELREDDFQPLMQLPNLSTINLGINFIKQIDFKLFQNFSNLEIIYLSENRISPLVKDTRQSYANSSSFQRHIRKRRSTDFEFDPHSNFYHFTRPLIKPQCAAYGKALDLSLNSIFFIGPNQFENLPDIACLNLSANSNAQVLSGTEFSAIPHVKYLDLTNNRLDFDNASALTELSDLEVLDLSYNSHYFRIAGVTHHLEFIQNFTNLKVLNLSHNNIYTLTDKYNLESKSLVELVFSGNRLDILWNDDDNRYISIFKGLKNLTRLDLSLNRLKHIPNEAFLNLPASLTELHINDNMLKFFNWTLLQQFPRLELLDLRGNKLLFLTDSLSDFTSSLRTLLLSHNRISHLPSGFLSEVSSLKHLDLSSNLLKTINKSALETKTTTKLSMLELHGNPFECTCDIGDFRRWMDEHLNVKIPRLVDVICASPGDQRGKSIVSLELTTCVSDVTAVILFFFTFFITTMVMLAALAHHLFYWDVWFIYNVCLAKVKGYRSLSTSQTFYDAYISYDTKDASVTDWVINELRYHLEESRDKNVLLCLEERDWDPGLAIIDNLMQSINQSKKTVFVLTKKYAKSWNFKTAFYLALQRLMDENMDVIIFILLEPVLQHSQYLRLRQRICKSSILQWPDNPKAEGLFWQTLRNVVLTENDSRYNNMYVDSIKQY
How it was run: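 HEK 293 cells stably carrying the human TLR and a SEAP reporter, 4 × 10^4/well, grown 24 h. Then 24 h in Opti-MEM/0.5% FBS with test compound. Positive controls: poly(I:C) 0–10.9 μg/ml (TLR3), LPS 0–36.5 ng/ml (TLR4), FLA-BS 0–10 μg/ml (TLR5), R848 0–6 μg/ml (TLR7, TLR8). Supernatant heated 30 min at 65°C, then CSPD substrate added; luminescence read after 20 min.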

In the case of `CNc1ccc([N+](=O)[O-])cc1-n1cnc(-c2ccc(C(F)(F)F)cc2)c1` [CU-T12-9, N-methyl-4-nitro-2-(4-(4-(trifluoromethyl)phenyl)-1H-imidazol-1-yl)aniline], the NF-κB activation (NF-κB; 5 μM, 24 hours) is reported as “comparable activation to 66 nM (100 ng/ml) Pam3CSK4”, the NF-κB activation (NF-κB; 20 μM (GA even up to 100 μM)) is reported as “excellent NF-κB activation” and the Kd (TLR1) is reported as 229 ± 66 nM. For the same compound, the NO production (Raw 264.7 cells [1]) was “efficiently triggered NO production”, the “TLR1 mRNA” value (Raw 264.7 cells [2]; 1 μM CU-T12-9, 24 hours) was “potently increased” and the “time of highest TLR2 mRNA expression” value (Raw 264.7 cells [2]; 1 μM CU-T12-9 or 33 nM (50 ng/ml) Pam3CSK4, measured at 2, 8, 24 hours) was 2 h. The “IL-10 mRNA” value (Raw 264.7 cells [2]; 2 hours, decreased over time) was “up-regulated”, the “TNF mRNA expression” value (Raw 264.7 cells [2]; over time, maximal expression after 8 hours) was “increased” and the “iNOS mRNA expression” value (Raw 264.7 cells [2]; over time, peaked at 24 hours) was “increased”. The NO production [3] was “efficiently triggered NO production”, the “activation of QUANTI-Blue SEAP signaling” value (HEK-Blue hTLR2 cells) was “strongly activates” and the “activation of SEAP signaling, TLR8” value (human TLR8) was “not in other TLR-overexpressing cells”.
